M5 antag: CHRM5 antagonism in calcium assay | P08912 | CHO-hM5 cells, Fluo-8 calcium fluorescence, ACh EC80 | inhibition, % at 3 µM | 0.59% of 360,000 active | AID 624040;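 active = inhibition above a per-plate cutoff, the mean of that plate's test compounds plus 3 SD, cut at about 27% in these data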
M5 PAM: positive allosteric modulators of human muscarinic M5 receptor. activation, % at 3 µM. 0.3% of 360,000 active. P08912. AID 624038. CHO-K1 hM5, Fluo-8 calcium, ACh EC20 PAM; 0% = ACh EC20, 100% = ACh EC100;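 active = activation above the run cutoff, the mean activation of all test compounds plus 3 SD, cut at about 18% in these data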
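System: CHO-K1 hM5 cells. Reagent: acetylcholine, EC20 level. Compound dosing: single dose, 3 µM nominal final test concentration. Timing: Post-acetylcholine fluorescence recording 140 s. Detection: Fluo-8 calcium fluorescence. Read-out: % activation, ACh-normalized. Benchmarks: ACh EC20 and EC100 wells. Repeats: singlicate, one well per test compound.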
M4 antag: CHRM4 antagonism in calcium assay; P08173; CHO-hM4 cells, ACh EC80, Fluo-8 calcium fluorescence; 0.73% of 360,000 active; inhibition, % at 3 µM;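 active = inhibition above its plate's cutoff, the mean inhibition of sample wells plus 3 SD, cut at about 27% in these data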
Target sequence (P08173 whole entry, looked up): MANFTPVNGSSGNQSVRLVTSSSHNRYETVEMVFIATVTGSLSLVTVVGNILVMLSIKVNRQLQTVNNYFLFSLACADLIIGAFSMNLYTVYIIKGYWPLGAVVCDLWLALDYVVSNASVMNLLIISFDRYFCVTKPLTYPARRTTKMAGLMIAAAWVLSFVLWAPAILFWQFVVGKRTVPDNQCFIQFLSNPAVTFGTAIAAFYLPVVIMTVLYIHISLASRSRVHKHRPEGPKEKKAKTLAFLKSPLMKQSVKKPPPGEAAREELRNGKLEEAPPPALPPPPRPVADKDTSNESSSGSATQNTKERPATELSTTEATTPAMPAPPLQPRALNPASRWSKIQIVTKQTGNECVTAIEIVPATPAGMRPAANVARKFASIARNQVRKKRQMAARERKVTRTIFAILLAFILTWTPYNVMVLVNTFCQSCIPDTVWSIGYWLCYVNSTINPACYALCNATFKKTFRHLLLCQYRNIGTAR
CHRM4 agonist: CHRM4 agonism in calcium assay; P08173; 0.14% of 360,000 active; AID 624127; CHO-K1 hM4/Gqi5, Fluo-8 calcium fluorescence; vehicle 0%, full acetylcholine response 100%; activation, % at 3 µM;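 active = activation above the run mean over all test wells plus 3 SD, cut at about 32% in these data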;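 also: peak over basal fluorescence ratio per well then scaled between controls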
M4 PAM: CHRM4 positive allosteric modulation. CHO-K1 hM4/Gqi5, Fluo-8 calcium fluorescence, ACh EC20; 0% = ACh EC20, 100% = maximal ACh. activation, % at 3 µM. 0.4% of 360,000 active. AID 624126;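 active = activation above its plate's cutoff, the mean activation of sample wells plus 3 SD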
CHRM5 agonist: CHRM5 agonism in calcium assay. CHO-K1 hM5 cells, Fluo-8 calcium fluorescence; 0% DMSO wells, 100% maximal acetylcholine response. activation, % at 3 µM. P08912. AID 624037. 0.19% of 360,000 active;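 active = activation above the run's mean over test compounds plus 3 SD, cut at about 23% in these data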;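 also: signal is peak over basal fluorescence ratio across the kinetic read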
Each line names hits and unclear results; the compound was inactive in the other large screens; ! = not active in a repeat. Shown are actives, neighbours in structure and some others; about 1.8% of the full set was active somewhere.

Cc1ccc2nc(CCCc3nc4ccc(C)cc4[nH]3)[nH]c2c1	none
O=C(NC1CCSc2ccccc21)c1cccc(OC(F)F)c1 (stereo unspecified)	none
Cc1c(Cl)cccc1NC(=O)c1ncn[nH]1	none
COc1ccc(S(=O)(=O)N2CCN(C(=O)C3COc4ccccc4O3)CC2)cc1 (stereo unspecified)	M4 antag 32
CC(C)C/C=C1\CCc2c([nH]c3ccccc23)C1=O	M4 PAM 21
CCO[C@H]1OC(C(=O)NCc2nc3ccccc3[nH]2)=C[C@@H](C2CC2)[C@@H]1CCCO	M4 PAM 23.8
CC(C)(C)c1ccc(OCCC(=O)OCC(=O)N2c3ccccc3NC(=O)C2(C)C)cc1	M5 antag 36.1, M4 antag 58.7
CN1C(=S)SC(C)(C)C1(C)NO (stereo unspecified)	M5 PAM 26
CCCCOc1ccc(/C=N/Nc2cc(N3CCOCC3)nc(C)n2)cc1	none
NC(=S)c1csc(CCNC(=O)c2ccccc2)n1	none
CC(C)OCCCNC(=O)CCC(=O)NNc1nc2ccccc2c2nc(-c3ccccc3)nn12	none
CC(C)Oc1cc(F)ccc1-c1cc(C(=O)NCc2cccnc2)[nH]n1	none
CN(CC/C=C1/c2ccccc2CSc2ccccc21)CCCO	M5 antag 44, M4 antag 65
CC(C)CNC(=O)C1(C)CCCN1C(=O)c1csnn1 (stereo unspecified)	none
COc1ccc(CNC(=O)Nc2nc(C(N)Cc3ccc(Cl)cc3)cs2)cc1 (stereo unspecified)	M4 antag 33
Cc1ccc2oc(C(=O)NCc3ccccc3)cc(=O)c2c1	none
CN1C(=O)/C(=C\c2ccc(N(C)C)cc2)OC1=S	CHRM5 agonist 95.6
C(=C\c1ccccc1)/CN1CCN(C(c2nnnn2C2CCCC2)C2CC2)CC1 (stereo unspecified)	none
CN(C)CCCN(C(=O)COc1ccc(Cl)cc1)c1nc2ccc(F)cc2s1	none
CCOC(=O)C1=C(CS(=O)(=O)c2ccc(C)cc2)NC(=O)NC1c1ccc(O)c(OC)c1 (stereo unspecified)	M5 PAM 19.6
Cc1ccc(NC(=O)CSc2ncnc3ccccc23)cc1S(=O)(=O)N1CCCCC1	M5 antag 30
Cc1nc2scc(-c3ccccc3)c2c(=O)o1	M5 PAM 23.3
Cn1c(NCC2CCCCC2)nc2cc(-c3ccsc3)sc2c1=O	none
CCC(C)NC(=O)CN(c1cc(Cl)cc(Cl)c1)S(C)(=O)=O (stereo unspecified)	none
CC(C)(C)OC(=O)C[C@@H]1C/C=C\C[C@@H](CC(=O)N(CCO)Cc2ccccc2)C(=O)N[C@@H](c2ccccc2)COC1=O	M5 antag 29
CN(C)CCC(c1ccccc1)c1ccccn1 (stereo unspecified)	none
CC(=O)Nc1ccc(S(=O)(=O)Nc2nc3ccccc3nc2Nc2ccc(O)cc2)cc1	none
Cc1c2cc(O)c(=O)cc-2oc2cc(O)c(O)cc12	none
Cc1nnc(SCCn2c(N3CCC(C)CC3)nc3c2c(=O)[nH]c(=O)n3C)s1	none
O=C(Nc1ccccc1Cl)c1ccc(S(=O)(=O)NCC2CCCO2)cc1 (stereo unspecified)	none
Cc1ccnc2nc(C(=O)Nc3nccs3)nn12	none
Cc1cc(NC(=O)NC(C(F)(F)F)C(F)(F)F)no1	none
CC(C)c1ccc(NC(=O)C2CC(=O)Nc3nc4ccccc4n32)cc1 (stereo unspecified)	none
COc1ccc(/C=C/C(=O)O)cc1S(=O)(=O)NCc1ccco1	M5 PAM 25
O=C(c1ccccc1)c1sc(N2CCCCCC2)nc1-c1ccccc1	none
COc1ccccc1OCC(O)CN1CCN(CC(=O)Nc2c(C)cccc2C)CC1 (stereo unspecified)	M4 antag 28!
CCCn1c(N)c(C(=O)CSc2nnc3ccccn23)c(=O)n(C)c1=O	M4 PAM 27
O=C(NC1CCCC1)C1c2ccccc2OCC(=O)N1Cc1cccnc1 (stereo unspecified)	none
CCCCCc1c(-c2ccc(Cl)cc2)ncn1CCc1ccccc1OC	none
O=C(Nc1ccc(C(=O)O)cc1)/C(=C\c1ccco1)NC(=O)c1ccco1	none
Cn1c(=O)oc2cc(S(=O)(=O)N3CCN(c4ccccc4F)CC3)ccc21	none
CC(Sc1nc2ccccc2c(=O)n1C)C(=O)N(C)C1CCCCC1 (stereo unspecified)	none
CCCC#Cc1cnc2c(c1)C(=O)N([C@H](C)CO)C[C@H](C)[C@@H](CN(C)C(=O)CCN1CCCCC1)O2	none
Cc1ccccc1C(=O)NN1C(=O)CSC1=S	none
C(=C\c1ccccc1)/CN1CCN(C(c2cccc3ccccc23)c2nnnn2Cc2ccccc2)CC1 (stereo unspecified)	M5 antag 38
CCCNS(=O)(=O)c1cc2c(cc1Br)CCN2C(=O)CC	M5 PAM 23
Cc1cnc(NC(=O)Cc2ccc(C)c(C)c2)s1	none
Cc1cc(=O)n(-c2ccc3ccccc3n2)[nH]1	M4 PAM 34.4
O=C(CN1CCCCC1)Nc1ccccc1-c1ccccc1	M5 antag 45, M4 antag 68
Cc1cccc(C)c1NC(=O)C(C)n1c(-c2ccc(=O)[nH]c2)nc2ccccc21 (stereo unspecified)	none
CSc1cccc(CN2CCC(n3nccc3NC(=O)C3CC3)CC2)c1	none
CCOc1cc2c3c(c1)C(C)=CC(C)(C)N3C(=O)C2=O	CHRM5 agonist 56
O=C(Nc1c(Cl)cccc1Cl)Oc1cccc2cccnc12	none
CCOC(=O)c1sc2nc(C)cc(C)c2c1N	M4 antag 28.3, M4 PAM 51.0
COc1ccc(CCc2nnc(CCC(=O)NCc3cc(C(C)C)no3)o2)cc1	none
COc1ccc(NC(=S)NNc2ccc([N+](=O)[O-])cc2S(=O)(=O)Nc2ccc(C)cc2C)cc1	M5 antag 33.8
COc1ccc(N2CCOCC2)c(NC(=O)c2ccco2)c1	none
Cc1sc2ncnc(Nc3ccccc3)c2c1C	none
Cc1ccc(S(=O)(=O)NC(C(=O)Oc2ccc3c(C(F)(F)F)cc(=O)oc3c2)c2ccccc2)cc1 (stereo unspecified)	none
Cc1nnc(NC(=O)CSc2nc3ccccc3o2)s1	M4 PAM 32
